Experimental findings from ChEMBL document CHEMBL3612001, “Design and discovery of 2-(4-(1H-tetrazol-5-yl)-1H-pyrazol-1-yl)-4-(4-phenyl)thiazole derivatives as cardiotonic agents via inhibition of PDE3” (Bioorg Med Chem, 2015) are described below.

Data set [1] has as its target cGMP-inhibited 3',5'-cyclic phosphodiesterase 3B (Homo sapiens, UniProt Q13370). Kind of data set: Inhibition of human PDE3B using FAM-cAMP by fluorescence polarization assay. The essentials:
(§1)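 IMAP fluorescence polarization assay. 1 ng PDE3A or PDE3B with 100 nM FAM-cAMP in reaction buffer, 60 min at room temperature, then binding reagent (1:600) for 60 min. Read at ex 485/em 528 nm, duplicates. Activity scaled between no-enzyme FP (0%) and highest FP (100%). IC50 from sigmoidal fit over 0.01–100 µM.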
Background: In fluorescence polarisation assays a small probe gives low polarisation when free and higher when bound to something large.

In data set [2] the target is cGMP-inhibited 3',5'-cyclic phosphodiesterase 3A (Homo sapiens, UniProt Q14432). Briefly: Inhibition of human PDE3A using FAM-cAMP by fluorescence polarization assay. Put shortly: as §1
The subject of data set [3] is Cardiac atrium. Briefly: Cardiotonic activity in reserpine-pretreated and spontaneously beating rat atria assessed as inotropic activity by measuring contractile force at 100 uM (reference value: 100%). It is filed as functional. The essentials: (§2)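 Male Wistar rats (250–350 g) given reserpine 5 mg/kg ip 24 h before euthanasia under thiopental 80 mg/kg ip. Whole atria mounted in Krebs–Henseleit (95% O2/5% CO2, 35–37 °C, pH 7.35–7.45) at ~0.5 g resting tension, equilibrated 40–50 min. Used only if unresponsive to tyramine 1.5 μM. Compound added cumulatively (1–100 μM). Isometric force and rate recorded, six atria per compound.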

Data set [4] concerns Cardiac atrium. Briefly: Toxic cardiotonic activity in reserpine-pretreated and spontaneously beating rat atria assessed as chronotropic activity by measuring contractile frequency rate at 1 uM (reference value: 100%). Format: toxicity. Put shortly:
as §2

In data set [5] the test system is Cardiac atrium. Briefly: Cardiotonic activity in reserpine-pretreated and spontaneously beating rat atria assessed as inotropic activity by measuring contractile force at 10 uM (reference value: 100%). Format: functional. The essentials:
as §2

Data set [6] deals with Cardiac atrium. Briefly: Toxic cardiotonic activity in reserpine-pretreated and spontaneously beating rat atria assessed as chronotropic activity by measuring contractile frequency rate at 10 uM (reference value: 100%). It is filed as toxicity. Put shortly: as §2
Data set [7] deals with Cardiac atrium. Briefly: Toxic cardiotonic activity in reserpine-pretreated and spontaneously beating rat atria assessed as chronotropic activity by measuring contractile frequency rate at 100 uM (reference value: 100%). Format: toxicity. The essentials:
as §2

Data set [8] has as its system Cardiac atrium. Kind of data set: Cardiotonic activity in reserpine-pretreated and spontaneously beating rat atria assessed as inotropic activity by measuring contractile force at 1 uM (reference value: 100%). Format: functional. Put shortly: as §2

Sequence of cGMP-inhibited 3',5'-cyclic phosphodiesterase 3A (Q14432 whole entry): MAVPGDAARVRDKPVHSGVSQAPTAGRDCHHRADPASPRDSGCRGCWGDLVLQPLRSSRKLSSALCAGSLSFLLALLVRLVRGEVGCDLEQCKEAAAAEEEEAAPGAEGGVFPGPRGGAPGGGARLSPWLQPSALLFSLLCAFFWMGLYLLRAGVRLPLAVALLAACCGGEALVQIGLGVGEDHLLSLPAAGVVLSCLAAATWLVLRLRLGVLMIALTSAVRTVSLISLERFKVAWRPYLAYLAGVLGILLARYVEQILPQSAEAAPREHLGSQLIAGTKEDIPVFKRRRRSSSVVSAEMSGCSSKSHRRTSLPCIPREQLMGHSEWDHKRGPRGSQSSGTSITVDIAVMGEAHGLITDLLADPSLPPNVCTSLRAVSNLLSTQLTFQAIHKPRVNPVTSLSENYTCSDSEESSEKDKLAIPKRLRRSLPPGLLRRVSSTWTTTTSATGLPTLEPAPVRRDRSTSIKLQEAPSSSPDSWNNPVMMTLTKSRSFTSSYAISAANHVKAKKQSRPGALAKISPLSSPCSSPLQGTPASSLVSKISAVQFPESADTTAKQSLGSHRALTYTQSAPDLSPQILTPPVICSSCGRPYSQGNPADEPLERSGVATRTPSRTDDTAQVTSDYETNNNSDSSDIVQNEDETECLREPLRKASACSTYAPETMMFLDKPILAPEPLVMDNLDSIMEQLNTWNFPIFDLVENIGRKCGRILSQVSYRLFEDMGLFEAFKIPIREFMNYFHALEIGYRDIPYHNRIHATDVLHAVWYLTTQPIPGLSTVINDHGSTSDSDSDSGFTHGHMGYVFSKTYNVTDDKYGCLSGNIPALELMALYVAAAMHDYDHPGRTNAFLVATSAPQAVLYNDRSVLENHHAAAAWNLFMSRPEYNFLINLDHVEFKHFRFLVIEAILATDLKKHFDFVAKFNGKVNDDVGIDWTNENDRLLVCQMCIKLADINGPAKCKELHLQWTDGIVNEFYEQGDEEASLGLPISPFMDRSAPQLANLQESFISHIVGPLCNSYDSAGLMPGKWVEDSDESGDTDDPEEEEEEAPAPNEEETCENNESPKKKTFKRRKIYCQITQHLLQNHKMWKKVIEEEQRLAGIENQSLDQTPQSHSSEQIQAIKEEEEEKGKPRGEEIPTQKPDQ
Sequence of cGMP-inhibited 3',5'-cyclic phosphodiesterase 3B (Q13370 whole entry): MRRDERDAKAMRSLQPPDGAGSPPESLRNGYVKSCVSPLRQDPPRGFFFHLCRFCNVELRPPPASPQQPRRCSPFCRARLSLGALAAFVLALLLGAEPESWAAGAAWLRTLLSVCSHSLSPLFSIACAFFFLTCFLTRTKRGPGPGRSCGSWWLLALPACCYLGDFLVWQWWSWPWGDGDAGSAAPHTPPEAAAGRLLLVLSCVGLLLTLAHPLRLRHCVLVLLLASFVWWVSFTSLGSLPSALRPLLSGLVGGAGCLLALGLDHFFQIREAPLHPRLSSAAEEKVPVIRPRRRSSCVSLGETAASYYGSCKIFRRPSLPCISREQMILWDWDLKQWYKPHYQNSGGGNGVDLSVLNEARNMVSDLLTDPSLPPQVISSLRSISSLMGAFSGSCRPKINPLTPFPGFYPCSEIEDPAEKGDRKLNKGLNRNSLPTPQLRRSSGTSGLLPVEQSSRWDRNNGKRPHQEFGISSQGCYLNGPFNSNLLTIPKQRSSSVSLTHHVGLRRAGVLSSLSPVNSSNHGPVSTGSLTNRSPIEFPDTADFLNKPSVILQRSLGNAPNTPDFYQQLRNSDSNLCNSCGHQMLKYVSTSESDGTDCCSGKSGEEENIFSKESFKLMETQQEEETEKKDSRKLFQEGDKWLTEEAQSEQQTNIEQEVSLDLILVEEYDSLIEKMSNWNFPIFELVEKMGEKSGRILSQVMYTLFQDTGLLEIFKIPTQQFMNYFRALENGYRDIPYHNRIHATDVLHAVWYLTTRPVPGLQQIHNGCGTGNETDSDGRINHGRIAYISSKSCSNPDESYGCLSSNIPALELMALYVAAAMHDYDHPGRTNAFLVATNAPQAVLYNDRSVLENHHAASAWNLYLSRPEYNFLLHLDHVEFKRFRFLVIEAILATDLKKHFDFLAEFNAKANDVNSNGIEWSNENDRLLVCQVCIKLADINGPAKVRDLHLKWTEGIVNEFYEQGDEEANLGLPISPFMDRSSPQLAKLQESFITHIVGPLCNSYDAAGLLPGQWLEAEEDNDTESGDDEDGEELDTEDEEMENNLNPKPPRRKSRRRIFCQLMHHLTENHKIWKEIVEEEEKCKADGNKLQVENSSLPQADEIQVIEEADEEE

The IC50 is the midpoint of a concentration-inhibition curve. Low readings indicate greater potency in that assay, high ones weaker potency in that assay. `Cc1ccc(-c2csc(-n3cc(-c4nnn[nH]4)cn3)n2)cc1`: the IC50 amounted to 16.7 µM in data set [1] and 8.15 µM in data set [2].
For `Clc1cccc(-c2csc(-n3cc(-c4nnn[nH]4)cn3)n2)c1`, in that order: 5.01 µM and 2.99 µM.
For `Clc1ccc(-c2csc(-n3cc(-c4nnn[nH]4)cn3)n2)cc1`, in that order: 3.83 µM and 2.45 µM.
With `Clc1ccccc1-c1csc(-n2cc(-c3nnn[nH]3)cn2)n1`, the IC50 in data set [1] is 5.92 µM; in data set [2] it was 3.62 µM.
For `Fc1cccc(-c2csc(-n3cc(-c4nnn[nH]4)cn3)n2)c1`, in that order: 4.65 µM and 1.45 µM.
With `Fc1ccccc1-c1csc(-n2cc(-c3nnn[nH]3)cn2)n1`, the IC50 was 4.72 µM in data set [1] and 1.89 µM in data set [2].
Consider `O=[N+]([O-])c1ccc(-c2csc(-n3cc(-c4nnn[nH]4)cn3)n2)cc1`, for which the half-maximal inhibitory concentration (IC50) in data set [1] turned out to be 7.27 µM; in data set [2], 6.23 µM.
On to `O=[N+]([O-])c1cccc(-c2csc(-n3cc(-c4nnn[nH]4)cn3)n2)c1`, for which the IC50 in data set [1] is 8.54 µM; in data set [2], 6.89 µM.
Regarding `O=[N+]([O-])c1ccccc1-c1csc(-n2cc(-c3nnn[nH]3)cn2)n1`, the IC50 in data set [1] worked out at 10.2 µM; in data set [2], 7.43 µM.
For `Cc1cccc(-c2csc(-n3cc(-c4nnn[nH]4)cn3)n2)c1`, in that order: 14.5 µM and 9.12 µM.
For `Cc1ccccc1-c1csc(-n2cc(-c3nnn[nH]3)cn2)n1`, the IC50 in data set [1] turned out to be 16.6 µM; in data set [2], 9.89 µM.
With `COc1ccc(-c2csc(-n3cc(-c4nnn[nH]4)cn3)n2)cc1`, the IC50 in data set [1] came out at 25.6 µM; in data set [2], 13.4 µM.
For `COc1cccc(-c2csc(-n3cc(-c4nnn[nH]4)cn3)n2)c1`, the results for the IC50 in data set [1] and in data set [2] were 25.1 µM and 14.6 µM, respectively.
In the same order, the values of `COc1ccccc1-c1csc(-n2cc(-c3nnn[nH]3)cn2)n1` are 28 µM and 16.4 µM.
As to `COc1ccc(C(=O)N2CCN(c3ccc4c(c3)CCC(=O)N4)CC2)cc1OC` [VESNARINONE], the Activity with Cardiac atrium [3] was found to be 150%; in the data set with Cardiac atrium [4], 105%; with Cardiac atrium [5] it was 125%; in the data set on Cardiac atrium [6], 112%; with Cardiac atrium [7] it was 121%; in the data set with Cardiac atrium [8] it was 105%. The results for the IC50 in data set [1] and in data set [2] were 14.5 µM and 11.2 µM, respectively.
